# Test results reported in ChEMBL document CHEMBL4364261, “Positive Charge Patterning and Hydrophobicity of Membrane-Active Antimicrobial Peptides as Determinants of Activity, Toxicity, and Pharmacokinetic Stability” (J Med Chem, 2019).
# Activity calls are given as the source filed them. The rule behind the calls is not given here.
# Key:
# Lipid bilayer [1] = test: Binding affinity to 11,12-BrPC-loaded POPC membrane at 10 uM by tryptophan fluorescence method; assay type: ADME
# Pseudomonas aeruginosa [2] = test: Antibacterial activity against tobramycin-pretreated Pseudomonas aeruginosa isolate 380 after 20 hrs by microtiter dilution method; assay type: functional
# In short: (§1)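 Mueller-Hinton broth microdilution; 2-fold serial dilutions of peptide from 0 to 50 μM incubated 20 h at 37 °C with 50 000 cfu/well from an overnight MHB culture. Bacterial growth read as background-subtracted OD600. MIC recorded as the peptide concentration at which growth is inhibited. P. aeruginosa isolates came from sputum of cystic fibrosis patients with infections persisting after inhaled tobramycin.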
# Escherichia coli [3] = test: Induction of terbium(3)-loaded Escherichia coli lipid extract liposome membrane disruption at 10 uM measured after 20 mins by fluorescence assay relative to control; assay type: cell membranes
# Lipid bilayer [4] = test: Binding affinity to terbium(3)-loaded POPC membrane at 10 uM measured for 10 mins by fluorescence assay relative to control; assay type: ADME
# In short: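 Tb3+-loaded liposomes, E. coli lipid or POPC, size-exclusion exchanged and diluted to 2.5% (v/v) in dipicolinic acid buffer, stirring. Peptide added at 10 μM. Tb3+ excited at 314 nm, emission at 544 nm recorded for 10 min. Liposome-only signal subtracted, normalized to a 0.1% Triton-lysed control as 100% disruption.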
# [5] = Hemolytic activity in human RBC assessed as hemolysis at 40 uM measured after 1 hr; assay type: ADME, cell-based, Erythrocyte; settings: human red blood cells (erythrocytes), read-out: Activity
# In short: (§2)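 Fresh human erythrocytes washed and resuspended in PBS to a final 4% (v/v). Incubated 1 h at 37 °C with 2-fold serial peptide dilutions from 0 to 640 μM. Supernatant absorbance at 540 nm; PBS taken as 0% and 1% Triton as 100% hemolysis. Standard deviation reported; one-way ANOVA applied.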
# Pseudomonas aeruginosa [6] = test: Antibacterial activity against tobramycin-pretreated Pseudomonas aeruginosa isolate 330 after 20 hrs by microtiter dilution method; assay type: functional; in short: as §1
# Lipid bilayer [7] = test: Binding affinity to POPC membrane at 10 uM by tryptophan fluorescence method; assay type: ADME
# In short: (§3)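 Peptide at 10 μM in 10 mM Tris, 10 mM NaCl, pH 7.4, with 0.8 mg/mL E. coli total lipid extract or POPC liposomes, equilibrated overnight before recording. Trp excited at 280 nm, emission scanned 300–400 nm. After background subtraction, the wavelength of maximal emission was taken.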
# Pseudomonas aeruginosa [8] = test: Antibacterial activity against tobramycin-pretreated Pseudomonas aeruginosa isolate 214 measured after 20 hrs by microtiter dilution method; assay type: functional; in short: as §1
# Escherichia coli [9] = test: Binding affinity to Escherichia coli lipid extract liposome membrane at 25 uM by CD spectroscopic analysis; assay type: cell membranes
# In short: (§4)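 CD spectra of 25 μM peptide in 10 mM Tris, 10 mM NaCl, pH 7.4, with 2 mg/mL E. coli total lipid extract or POPC liposomes, equilibrated overnight. Helicity judged at 222 nm. Average of at least three independent experiments.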
# Lipid bilayer [10] = test: Binding affinity to POPC membrane at 25 uM by CD spectroscopic analysis; assay type: ADME; in short: as §4
# Escherichia coli [11] = test: Antibacterial activity against Escherichia coli K-12 measured after 20 hrs by microtiter dilution method; assay type: functional; settings: K-12, 20 h; in short: as §1
# Pseudomonas aeruginosa [12] = test: Antibacterial activity against Pseudomonas aeruginosa PAO1 measured after 20 hrs by microtiter dilution method; assay type: functional; settings: PAO1, 20 h; in short: as §1
# Escherichia coli [13] = test: Binding affinity to Escherichia coli lipid extract liposome membrane at 10 uM by tryptophan fluorescence quenching method; assay type: cell membranes
# In short: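 Acrylamide quenching of Trp; peptide 10 μM with 0.8 mg/mL E. coli lipid liposomes. Excitation at 295 nm, emission 310–400 nm. Read-out is the Stern–Volmer slope, with larger slopes meaning more quenching. At least two independent experiments, error given as standard deviation.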
# Pseudomonas aeruginosa [14] = test: Antibacterial activity against tobramycin-pretreated Pseudomonas aeruginosa isolate 287 measured after 20 hrs by microtiter dilution method; assay type: functional; in short: as §1
# [15] = Hemolytic activity in human RBC assessed as hemolysis at 320 to 640 uM measured after 1 hr; assay type: ADME, cell-based, Erythrocyte; settings: human red blood cells (erythrocytes), read-out: Activity; in short: as §2
# [16] = Stability of the compound assessed as Engyodontium album PMSF-pretreated proteinase K-mediated compound hydrolysis at 20 uM incubated for 10 mins at 70 degC by coomassie blue staining-based NuPAGE analysis; assay type: ADME; settings: parengyodontium album, 1 h, in the assay text read “incubated for up to 1 hr at 37 degC” for “incubated for 10 mins at 70 degC”
# In short: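 Reactions stopped with 5 mM PMSF; PMSF-preinhibited enzyme served as control. Samples heated 70 °C for 10 min and run on 12% Bis-Tris gels with Coomassie staining. Band density normalized to T0.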
# Escherichia coli [17] = test: Binding affinity to Escherichia coli lipid extract liposome membrane at 10 uM by tryptophan fluorescence method; assay type: cell membranes; in short: as §3
substance,measurement,setting,value
H-KALKKFLKAWAKLFKAL-NH2,Activity,Lipid bilayer [1],Active
same,MIC,Pseudomonas aeruginosa [2],6.3 µM
same,Activity,Escherichia coli [3],40%
same,Activity,Lipid bilayer [4],25 to 70%
same,"hemolysis at 1 h, 40 µM",[5],81%
same,MIC,Pseudomonas aeruginosa [6],6.3 µM
same,Activity,Lipid bilayer [7],Active
same,MIC,Pseudomonas aeruginosa [8],3.1 µM
same,Activity,Escherichia coli [9],Active
same,Activity,Lipid bilayer [10],Active
same,MIC,Escherichia coli [11],1.6 µM
same,MIC,Pseudomonas aeruginosa [12],3.1 µM
same,Activity,Escherichia coli [13],inactive
same,MIC,Pseudomonas aeruginosa [14],3.1 µM
same,"hemolysis at 1 h, up to 640 µM",[15],< 1%
H-KKKAAFAKAWAKAFKAA-NH2,MIC,Pseudomonas aeruginosa [2],> 50 µM
same,Activity,Escherichia coli [3],80%
same,"hemolysis at 1 h, 40 µM",[5],0%
same,MIC,Pseudomonas aeruginosa [6],> 50 µM
same,MIC,Pseudomonas aeruginosa [8],50 µM
same,Activity,Escherichia coli [9],Active
same,Stability,[16],Unstable
same,Activity,Lipid bilayer [10],Not Active
same,MIC,Escherichia coli [11],25 µM
same,MIC,Pseudomonas aeruginosa [12],50 µM
same,MIC,Pseudomonas aeruginosa [14],> 50 µM
same,Activity,Escherichia coli [17],Active
same,"hemolysis at 1 h, up to 640 µM",[15],< 1%
H-KKKKKKAAFAAWAAFAA-NH2,MIC,Pseudomonas aeruginosa [2],12.5 µM
same,Activity,Escherichia coli [3],35%
same,"hemolysis at 1 h, 40 µM",[5],0%
same,MIC,Pseudomonas aeruginosa [6],25 µM
same,MIC,Pseudomonas aeruginosa [8],3.1 µM
same,Activity,Escherichia coli [9],Active
same,Stability,[16],Stable
same,Activity,Lipid bilayer [10],Not Active
same,MIC,Escherichia coli [11],1.6 µM
same,MIC,Pseudomonas aeruginosa [12],12.5 µM
same,Activity,Escherichia coli [13],Active
same,MIC,Pseudomonas aeruginosa [14],3.1 µM
same,Activity,Escherichia coli [17],Active
same,"hemolysis at 1 h, up to 640 µM",[15],< 1%
H-KKKKKALFLKLWAAFLA-NH2,MIC,Pseudomonas aeruginosa [2],> 50 µM
same,Activity,Escherichia coli [3],40%
same,Activity,Lipid bilayer [4],25 to 70%
same,"hemolysis at 1 h, 40 µM",[5],49%
same,MIC,Pseudomonas aeruginosa [6],12.5 µM
same,Activity,Lipid bilayer [7],Active
same,MIC,Pseudomonas aeruginosa [8],6.3 µM
same,Activity,Escherichia coli [9],Active
same,Activity,Lipid bilayer [10],Active
same,MIC,Escherichia coli [11],3.1 µM
same,MIC,Pseudomonas aeruginosa [12],12.5 µM
same,MIC,Pseudomonas aeruginosa [14],6.3 µM
H-KKLKAFLKAWAKLFKAL-NH2,MIC,Pseudomonas aeruginosa [2],1.5 µM
same,Activity,Escherichia coli [3],40%
same,Activity,Lipid bilayer [4],25 to 70%
same,"hemolysis at 1 h, 40 µM",[5],89%
same,MIC,Pseudomonas aeruginosa [6],6.3 µM
same,Activity,Lipid bilayer [7],Active
same,MIC,Pseudomonas aeruginosa [8],3.1 µM
same,Activity,Escherichia coli [9],Active
same,Activity,Lipid bilayer [10],Active
same,MIC,Escherichia coli [11],1.6 µM
same,MIC,Pseudomonas aeruginosa [12],3.1 µM
same,MIC,Pseudomonas aeruginosa [14],3.1 µM
same,"hemolysis at 1 h, up to 640 µM",[15],< 1%
H-KKKAAFLKLWAKLFKAL-NH2,MIC,Pseudomonas aeruginosa [2],3.1 µM
same,Activity,Escherichia coli [3],40%
same,Activity,Lipid bilayer [4],25 to 70%
same,"hemolysis at 1 h, 40 µM",[5],100%
same,MIC,Pseudomonas aeruginosa [6],6.3 µM
same,Activity,Lipid bilayer [7],Active
same,MIC,Pseudomonas aeruginosa [8],3.1 µM
same,Activity,Escherichia coli [9],Active
same,Activity,Lipid bilayer [10],Active
same,MIC,Escherichia coli [11],3.1 µM
same,MIC,Pseudomonas aeruginosa [12],3.1 µM
same,MIC,Pseudomonas aeruginosa [14],3.1 µM
H-KAAKKFAKAWAKAFKAA-NH2,MIC,Pseudomonas aeruginosa [2],> 50 µM
same,Activity,Escherichia coli [3],8%
same,"hemolysis at 1 h, 40 µM",[5],0%
same,MIC,Pseudomonas aeruginosa [6],> 50 µM
same,MIC,Pseudomonas aeruginosa [8],> 50 µM
same,Activity,Escherichia coli [9],Active
same,Stability,[16],Unstable
same,Activity,Lipid bilayer [10],Not Active
same,MIC,Escherichia coli [11],12.5 µM
same,MIC,Pseudomonas aeruginosa [12],50 µM
same,Activity,Escherichia coli [13],Active
same,MIC,Pseudomonas aeruginosa [14],> 50 µM
same,Activity,Escherichia coli [17],Active
same,"hemolysis at 1 h, up to 640 µM",[15],< 1%
H-KKKKKKALFALWLAFLA-NH2,Activity,Lipid bilayer [1],Not Active
same,MIC,Pseudomonas aeruginosa [2],> 50 µM
same,Activity,Escherichia coli [3],80%
same,Activity,Lipid bilayer [4],4 to 8%
same,"hemolysis at 1 h, 40 µM",[5],33%
same,MIC,Pseudomonas aeruginosa [6],> 50 µM
same,Activity,Lipid bilayer [7],Active
same,MIC,Pseudomonas aeruginosa [8],50 µM
same,Activity,Escherichia coli [9],Active
same,Activity,Lipid bilayer [10],Active
same,MIC,Escherichia coli [11],12.5 µM
same,MIC,Pseudomonas aeruginosa [12],> 50 µM
same,Activity,Escherichia coli [13],Active
same,MIC,Pseudomonas aeruginosa [14],25 µM
H-KKAKAFAKAWAKAFKAA-NH2,MIC,Pseudomonas aeruginosa [2],> 50 µM
same,Activity,Escherichia coli [3],80%
same,"hemolysis at 1 h, 40 µM",[5],0%
same,MIC,Pseudomonas aeruginosa [6],> 50 µM
same,MIC,Pseudomonas aeruginosa [8],50 µM
same,Activity,Escherichia coli [9],Active
same,Stability,[16],Unstable
same,Activity,Lipid bilayer [10],Not Active
same,MIC,Escherichia coli [11],12.5 µM
same,MIC,Pseudomonas aeruginosa [12],25 µM
same,MIC,Pseudomonas aeruginosa [14],50 µM
same,Activity,Escherichia coli [17],Active
same,"hemolysis at 1 h, up to 640 µM",[15],< 1%
H-KKKKAAFAKAWAKAFAA-NH2,MIC,Pseudomonas aeruginosa [2],50 µM
same,"hemolysis at 1 h, 40 µM",[5],0%
same,MIC,Pseudomonas aeruginosa [6],> 50 µM
same,MIC,Pseudomonas aeruginosa [8],50 µM
same,Activity,Escherichia coli [9],Active
same,Stability,[16],Unstable
same,Activity,Lipid bilayer [10],Not Active
same,MIC,Escherichia coli [11],12.5 µM
same,MIC,Pseudomonas aeruginosa [12],50 µM
same,MIC,Pseudomonas aeruginosa [14],> 50 µM
same,Activity,Escherichia coli [17],Active
same,"hemolysis at 1 h, up to 640 µM",[15],< 1%
H-KKKKKAAFAKAWAAFAA-NH2,MIC,Pseudomonas aeruginosa [2],50 µM
same,"hemolysis at 1 h, 40 µM",[5],0%
same,MIC,Pseudomonas aeruginosa [6],50 µM
same,MIC,Pseudomonas aeruginosa [8],25 µM
same,Activity,Escherichia coli [9],Active
same,Stability,[16],Stable
same,Activity,Lipid bilayer [10],Not Active
same,MIC,Escherichia coli [11],6.3 µM
same,MIC,Pseudomonas aeruginosa [12],25 µM
same,MIC,Pseudomonas aeruginosa [14],50 µM
same,Activity,Escherichia coli [17],Active
same,"hemolysis at 1 h, up to 640 µM",[15],< 1%
H-KKKKAAFLKLWLKLFAA-NH2,MIC,Pseudomonas aeruginosa [2],> 50 µM
same,Activity,Escherichia coli [3],40%
same,Activity,Lipid bilayer [4],25 to 70%
same,"hemolysis at 1 h, 40 µM",[5],8%
same,MIC,Pseudomonas aeruginosa [6],> 50 µM
same,Activity,Lipid bilayer [7],Active
same,MIC,Pseudomonas aeruginosa [8],> 50 µM
same,Activity,Escherichia coli [9],Active
same,Activity,Lipid bilayer [10],Active
same,MIC,Escherichia coli [11],12.5 µM
same,MIC,Pseudomonas aeruginosa [12],> 50 µM
same,MIC,Pseudomonas aeruginosa [14],> 50 µM
